The target of series [1] is T1, UDP-3-O-acyl-N-acetylglucosamine deacetylase (Pseudomonas aeruginosa, UniProt B5ATN6).
T1 sequence (B5ATN6 whole entry): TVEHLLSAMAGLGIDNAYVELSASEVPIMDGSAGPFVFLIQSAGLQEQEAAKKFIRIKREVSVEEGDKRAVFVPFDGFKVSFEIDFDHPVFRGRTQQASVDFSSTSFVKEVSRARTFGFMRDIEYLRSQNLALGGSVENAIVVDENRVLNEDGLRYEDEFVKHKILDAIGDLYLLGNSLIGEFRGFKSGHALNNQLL
In words: Inhibition of Pseudomonas aeruginosa LpxC.

Series [2] concerns Pseudomonas aeruginosa. In words: Antibacterial activity against Pseudomonas aeruginosa PA7. It is filed as functional. In a few lines: (§1)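 MIC in µg/ml against P. aeruginosa strains with fully functioning efflux pumps. PAO1 is wild type and efflux pump competent.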
The subject of series [3] is Pseudomonas aeruginosa. As to the kind of experiment: Antibacterial activity against quinolone-resistant Pseudomonas aeruginosa PA3060. The class given is functional. In a few lines: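 MIC (µg/ml) against quinolone-resistant P. aeruginosa PA-3060, run alongside efflux-competent strains PAO1 and PA-7 and the multi-efflux-pump knockout PA-3919. Some analogs were tested as racemates.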

Series [4] deals with Pseudomonas aeruginosa. As to the kind of experiment: Antibacterial activity against multi efflux pump knock out Pseudomonas aeruginosa PA3919. The class given is functional. In a few lines:
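MIC in µg/ml against P. aeruginosa PA-3919, which lacks multiple efflux pumps. The strain is used to tell whether a compound is a substrate of these pumps.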

Series [5] deals with Pseudomonas aeruginosa. In words: Antibacterial activity against Pseudomonas aeruginosa PAO1. The class given is functional. In short, it runs like this: as §1
Series [6] relates to Pseudomonas aeruginosa. As to the kind of experiment: Antibacterial activity against Pseudomonas aeruginosa. It is filed as functional.
Series [7] has as its system Escherichia coli. In words: Antibacterial activity against Escherichia coli. The class given is functional.
Series [8] concerns Klebsiella pneumoniae. In words: Antibacterial activity against Klebsiella pneumoniae. It is filed as functional.
In series [9] the test system is Acinetobacter baumannii. As to the kind of experiment: Antibacterial activity against Acinetobacter baumannii. The class given is functional.
A short description of series [10]: Lipophilicity, log D of the compound at pH 7.4. The class given is physicochemical. The following applies: buffer.
The nature of series [11]: Fraction unbound in human plasma. The class given is ADME, cell-free.

Consider 15 compounds from ChEMBL document CHEMBL2163274, “Heterocyclic methylsulfone hydroxamic acid LpxC inhibitors as Gram-negative antibacterial agents” (Bioorg Med Chem Lett, 2012).

SMILES strings stand for the structures. Values after ≈ are worked out from the molar mass of the structure shown. A value given as a limit tells only on which side of the number the result lay.

In [1], `COc1ccc(-c2cn(CC[C@](C)(C(=O)NO)S(C)(=O)=O)nn2)c(F)c1` had an IC50 of 1.2 nM. Also, the minimum inhibitory concentration (MIC) worked out at 2 µg/mL (≈ 5.18 µM) in series [2], 4 µg/mL (≈ 10.4 µM) in series [3], 0.06 µg/mL (≈ 0.155 µM) in [4] and 2 µg/mL (≈ 5.18 µM) in [5]. Besides, the MIC90 in [6] was 4 µg/mL (≈ 10.4 µM); in [7], 16 µg/mL (≈ 41.4 µM); in series [8], more than 32 µg/mL; in series [9], more than 32 µg/mL. The compound also registered a logD in series [10] of 1.36. The compound also came in with an unbound share (fraction unbound) in series [11] of 0.085.

With `Cc1ccc(-c2cn(CC[C@](C)(C(=O)NO)S(C)(=O)=O)nn2)cc1`, in [1], the concentration for half-maximal inhibition (IC50) worked out at 1.39 nM. Also, the MIC in [2] is 4 µg/mL (≈ 11.4 µM); in series [3] it was 8 µg/mL (≈ 22.7 µM); in series [4], 0.125 µg/mL (≈ 0.355 µM); in series [5] it was 2 µg/mL (≈ 5.68 µM).

`C[C@@](CCn1cc(-c2ccc(Cl)c(Cl)c2)nn1)(C(=O)NO)S(C)(=O)=O` displayed an IC50 in series [1] of 1.67 nM. Further, the minimal inhibitory concentration (MIC) in series [2] is 2 µg/mL (≈ 4.91 µM); in [3] it was 2 µg/mL (≈ 4.91 µM); in series [4], less than 0.06 µg/mL; in series [5], 1 µg/mL (≈ 2.46 µM).

`C[C@@](CCn1cc(-c2ccc(F)c(F)c2)nn1)(C(=O)NO)S(C)(=O)=O` showed an IC50 in series [1] of 1.87 nM. The MIC in series [2] amounted to 4 µg/mL (≈ 10.7 µM); in series [3] it was 4 µg/mL (≈ 10.7 µM); in [4] it was 0.06 µg/mL (≈ 0.16 µM); in [5] it was 4 µg/mL (≈ 10.7 µM).

Consider `CC(CCc1cc(-c2cccc(Cl)c2Cl)on1)(C(=O)NO)S(C)(=O)=O` (racemic), for which inhibition in series [1] was half-maximal at 2.66 nM (IC50). Moreover, the figures for the MIC in series [3] and in series [4] were 2 µg/mL (≈ 4.91 µM) and 0.06 µg/mL (≈ 0.147 µM), respectively.

Turning to `CC(CCc1cc(-c2cccc(F)c2)on1)(C(=O)NO)S(C)(=O)=O` (racemic), inhibition in series [1] was half-maximal at 6.75 nM (IC50). Also, the figures for the MIC in series [3] and in series [4] were 4 µg/mL (≈ 11.2 µM) and less than 0.06 µg/mL, respectively.

`CC(CCc1cc(-c2ccccc2F)on1)(C(=O)NO)S(C)(=O)=O` (racemic): the IC50 in series [1] came to 8.31 nM. In addition, the minimum inhibitory concentration (MIC) is 2 µg/mL (≈ 5.61 µM) in series [2], 2 µg/mL (≈ 5.61 µM) in series [3], 0.06 µg/mL (≈ 0.168 µM) in series [4] and 1 µg/mL (≈ 2.81 µM) in [5].

In [1], `Cc1ccc(-c2cc(CCC(C)(C(=O)NO)S(C)(=O)=O)on2)cc1` (racemic) registered an IC50 of 2.93 nM. Besides, the MIC in [2] is 2 µg/mL (≈ 5.68 µM); in series [3], 2 µg/mL (≈ 5.68 µM); in series [4], less than 0.06 µg/mL; in series [5], 1 µg/mL (≈ 2.84 µM).

In turn, `CC(CCc1cc(-c2cccc(F)c2F)no1)(C(=O)NO)S(C)(=O)=O` (racemic) displayed a half-maximal inhibitory concentration (IC50) in series [1] of 6.81 nM. The MIC is 2 µg/mL (≈ 5.34 µM) in series [2], 4 µg/mL (≈ 10.7 µM) in series [3], less than 0.06 µg/mL in [4] and 2 µg/mL (≈ 5.34 µM) in series [5].

In turn, `CC(CCc1cn(-c2ccccc2)nn1)(C(=O)NO)S(C)(=O)=O` (racemic) registered a 50% inhibitory concentration (IC50) in series [1] of 3 nM. Further, the MIC in [2] worked out at 16 µg/mL (≈ 47.3 µM); in series [3] it was 32 µg/mL (≈ 94.6 µM); in series [4], 0.5 µg/mL (≈ 1.48 µM); in [5], 8 µg/mL (≈ 23.6 µM).

Regarding `CC(CCc1cnn(-c2ccccc2)c1)(C(=O)NO)S(C)(=O)=O` (racemic), in series [1], the IC50 was determined as 13.5 nM. The MIC came to 32 µg/mL (≈ 94.8 µM) in [2], 64 µg/mL (≈ 190 µM) in [3], 0.5 µg/mL (≈ 1.48 µM) in [4] and 8 µg/mL (≈ 23.7 µM) in [5].

Compound `CC(CCc1nnc(-c2ccccc2)[nH]1)(C(=O)NO)S(C)(=O)=O` (racemic) showed a 50% inhibitory concentration (IC50) in [1] of more than 100 nM. Also, the MIC was more than 64 µg/mL in series [2], more than 64 µg/mL in series [3], 64 µg/mL (≈ 189 µM) in [4] and more than 64 µg/mL in series [5].

In turn, `CC(CCc1nc(-c2ccccc2)no1)(C(=O)NO)S(C)(=O)=O` (racemic) registered a half-inhibitory concentration (IC50) in [1] of more than 100 nM. Also, the MIC in series [2] was 32 µg/mL (≈ 94.3 µM); in [3], more than 64 µg/mL; in series [4], 0.5 µg/mL (≈ 1.47 µM); in series [5], 16 µg/mL (≈ 47.1 µM).

The compound `CC(CCc1cc(-c2ccccc2)n[nH]1)(C(=O)NO)S(C)(=O)=O` (racemic) showed an IC50 in series [1] of more than 100 nM. In addition, the MIC in [2] is more than 64 µg/mL; in [3], more than 64 µg/mL; in series [4], 4 µg/mL (≈ 11.9 µM); in series [5], more than 64 µg/mL.

In [1], `CC(CCn1ncc(-c2ccccc2)n1)(C(=O)NO)S(C)(=O)=O` (racemic) yielded an IC50 of more than 100 nM. Moreover, the MIC came to 32 µg/mL (≈ 94.6 µM) in series [2], 64 µg/mL (≈ 189 µM) in series [3], 0.5 µg/mL (≈ 1.48 µM) in series [4] and 32 µg/mL (≈ 94.6 µM) in series [5].
